Paper PMC4216208 (Journal of Medicinal Chemistry, 2014)
Entries after “also recorded” stand apart in the source; their conditions may differ.

How the values were obtained:
C. elegans = test: Bioaccumulation in C. elegans; format: in vitro ADME, Caenorhabditis elegans; settings: for accumulation in C. elegans (in words): late-stage L4 worms, 10 μM (2 nmol/mg worm), 6 h, LC-MS of homogenates; for worm concentration as share of the dose: at 6 h, dose 2 nmol/mg worm
How it was run: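 Synchronised C. elegans grown to late L4 on E. coli OP50 at 25 °C for 40 h, water-washed, and suspended in M9 at ~5−10 worms/μL. Dosed at 10 μM final (~2 nmol/mg worm) from DMSO stock, 6 or 12 h at rt. Washed in 0.1% SDS then water, frozen, lyophilised, weighed, extracted into cold MeOH/MeCN with internal standard. Quantified by LC-ESI-MS against blank-worm calibration; mean ± sd, n = 3.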

HEK 293T/17 cells [1] = test: Mitochondrial-uncoupling assay; format: cell-based, human; settings: 50 μM compound, TMRE staining
How it was run: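 HEK 293T/17 cells were trypsinised and suspended at 1−2 × 10^6 cells/mL in DMEM with 10% FBS, then given test compound (50 μM) or DMSO for 30 min at 37 °C. TMRE (~450 nM final) was added for 30 min in the dark at 37 °C. Cells were washed twice in 0.2% BSA/PBS, resuspended, and read by plate fluorescence (em 575 nm). Unstained and DMSO controls were included; mean ± sd, n = 3.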

O. volvulus L3 larvae = test: O. volvulus L3 molting inhibition; format: cell-based, Onchocerca volvulus; settings: for inhibition at 1 µM: Onchocerca volvulus, read-out: inhibition of O. volvulus L3 molting
EhCHT1 = test: Chitinase activity assay, Entamoeba histolytica chitinase; format: biochemical; settings: 10 μM final concentration
BmCHT1 = molecular target: T1, BmCHT1 (Brugia malayi, UniProt P29030); test: Chitinase activity assay, Brugia malayi chitinase; format: biochemical; settings: 10 μM final concentration
T1 sequence (P29030 23-504): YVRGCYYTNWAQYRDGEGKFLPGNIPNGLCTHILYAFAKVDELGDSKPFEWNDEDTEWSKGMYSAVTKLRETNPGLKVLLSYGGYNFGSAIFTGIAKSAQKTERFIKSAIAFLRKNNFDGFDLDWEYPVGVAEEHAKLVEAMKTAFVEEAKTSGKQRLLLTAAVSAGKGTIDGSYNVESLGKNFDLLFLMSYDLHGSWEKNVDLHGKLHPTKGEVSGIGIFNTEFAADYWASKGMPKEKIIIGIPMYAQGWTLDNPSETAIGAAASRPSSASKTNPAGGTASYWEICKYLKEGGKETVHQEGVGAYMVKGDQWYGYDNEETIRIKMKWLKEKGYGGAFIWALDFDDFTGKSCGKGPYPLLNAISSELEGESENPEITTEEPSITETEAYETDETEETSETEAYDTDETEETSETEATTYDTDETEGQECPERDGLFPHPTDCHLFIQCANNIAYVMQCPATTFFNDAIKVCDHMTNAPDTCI

PfCHT1 = molecular target: T2, PfCHT1 (Plasmodium falciparum, UniProt Q8I4R4); test: Chitinase activity assay, Plasmodium falciparum chitinase; format: biochemical; settings: 10 μM final concentration
T2 sequence (Q8I4R4 29-378): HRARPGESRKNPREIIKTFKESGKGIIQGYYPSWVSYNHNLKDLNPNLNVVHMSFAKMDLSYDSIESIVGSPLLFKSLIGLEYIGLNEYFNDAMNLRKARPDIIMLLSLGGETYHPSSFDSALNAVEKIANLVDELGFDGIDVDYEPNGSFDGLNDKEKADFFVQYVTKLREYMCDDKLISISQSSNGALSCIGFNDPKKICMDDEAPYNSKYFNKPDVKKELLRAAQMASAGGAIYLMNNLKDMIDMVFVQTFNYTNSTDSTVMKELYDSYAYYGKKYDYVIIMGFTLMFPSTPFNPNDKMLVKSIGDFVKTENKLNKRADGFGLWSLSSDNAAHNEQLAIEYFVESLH

HEK 293T/17 cells [2] = test: Cell viability assay; format: cell-based, human; settings: 1 and 10 μM, 24 h, MTS assay
How it was run: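 HEK 293T/17 cells (2 × 10^4) plated and held 24 h at 37 °C, then exposed to test compound at 1 and 10 μM final. Viability was read by MTS at 0.5 and 24 h after treatment.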

OvCHT1 = molecular target: T3, OvCHT1 (Onchocerca volvulus, UniProt Q25615); test: O. volvulus chitinase; format: biochemical; settings: for inhibition of OvCHT1 at single concentration: 10 μM final concentration, relative to control (0.5% DMSO in water)
T3 sequence (Q25615 22-497): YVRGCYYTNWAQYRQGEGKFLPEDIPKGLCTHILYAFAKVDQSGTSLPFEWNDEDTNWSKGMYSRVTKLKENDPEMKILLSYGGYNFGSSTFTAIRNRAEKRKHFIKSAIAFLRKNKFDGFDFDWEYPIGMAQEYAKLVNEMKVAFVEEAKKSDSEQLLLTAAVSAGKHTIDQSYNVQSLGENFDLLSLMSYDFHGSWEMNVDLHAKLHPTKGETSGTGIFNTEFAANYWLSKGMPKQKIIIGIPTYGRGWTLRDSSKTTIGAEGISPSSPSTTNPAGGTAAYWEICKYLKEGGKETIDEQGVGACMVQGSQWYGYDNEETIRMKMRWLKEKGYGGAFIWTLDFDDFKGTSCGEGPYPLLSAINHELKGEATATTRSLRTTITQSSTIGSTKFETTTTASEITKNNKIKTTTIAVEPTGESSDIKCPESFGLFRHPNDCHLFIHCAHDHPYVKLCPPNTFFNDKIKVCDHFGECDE

[3] = 10 μM, 24 h preincubation, molting assessed day 6

Compound	accumulation in C. elegans (in words) (C. elegans)	mitochondrial-uncoupling (protonophoric) activity (HEK 293T/17 cells [1])	effect on O. volvulus L3 molting (O. volvulus L3 larvae; [3])	inhibition of EhCHT1 at single concentration (EhCHT1)	inhibition of BmCHT1 at single concentration (BmCHT1)	inhibition of PfCHT1 at single concentration (PfCHT1)	inhibition of OvCHT1 at single concentration (OvCHT1)	also measured
N#CC(C#N)=NNc1cccc(Cl)c1 [CCCP, carbonyl cyanide m-chlorophenyl hydrazone, reference compound]	accumulated in C. elegans	a protonophore only	fully inhibited the molting	–	–	–	–	effect on O. volvulus L3 molting (O. volvulus L3 larvae; 1 μM): did not show any impact on molting
O=C(Nc1ccc(Oc2ccccc2)cc1)c1cc(I)cc(I)c1O [Compound 3a, 2-Hydroxy-3,5-diiodo-N-(4-phenoxyphenyl)benzamide]	–	mitochondrial-uncoupling activity	–	–	–	–	–	–
COc1c(I)cc(I)cc1C(=O)Nc1ccc(Oc2ccccc2)cc1 [Compound 3b, 3,5-Diiodo-2-methoxy-N-(4-phenoxyphenyl)benzamide]	–	loss of uncoupling activity	–	–	–	–	–	–
CN(C(=O)c1cc(I)cc(I)c1O)c1ccc(Oc2ccccc2)cc1 [Compound 3c, 2-Hydroxy-3,5-diiodo-N-methyl-N-(4-phenoxyphenyl)benzamide]	–	eradicated protonophoric activity	–	–	–	–	–	–
COc1c(I)cc(I)cc1C(=O)N(C)c1ccc(Oc2ccccc2)cc1 [Compound 3d, 3,5-Diiodo-2-methoxy-N-methyl-N-(4-phenoxyphenyl)benzamide]	–	loss of uncoupling activity	–	–	–	–	–	–
O=C(Nc1ccc(Oc2ccccc2)cc1)c1cc(I)cc(I)c1 [Compound 3e, 3,5-Diiodo-N-(4-phenoxyphenyl)benzamide]	–	loss of uncoupling activity	–	–	–	–	–	–
O=C(Nc1ccc(Oc2ccc(Cl)cc2)cc1)c1cc(I)cc(I)c1O [Compound 3h, N-(4-(4-Chlorophenoxy)phenyl)-2-hydroxy-3,5-diiodobenzamide]	accumulated in C. elegans	mitochondrial-uncoupling activity	completely abolished molting	sparing	sparing	sparing	complete inhibition	inhibition at 1 µM (O. volvulus L3 larvae): ≤ 84%; effect on cell viability of HEK 293T/17 cells (HEK 293T/17 cells [2]): no considerable effect on cell viability
COc1c(I)cc(I)cc1C(=O)Nc1ccc(Oc2ccc(Cl)cc2)cc1 [Compound 3i, N-(4-(4-Chlorophenoxy)phenyl)-3,5-diiodo-2-methoxybenzamide]	accumulated in C. elegans	loss of uncoupling activity; also recorded: devoid of protonophoric activity	only marginal inhibition	sparing	sparing	sparing	complete inhibition	effect on O. volvulus L3 molting (O. volvulus L3 larvae; 100 μM): completely hindered L3 molting
O=C(Nc1ccc(Oc2ccc(Cl)cc2)cc1)c1cc(I)cc(I)c1 [Compound 3j, N-(4-(4-Chlorophenoxy)phenyl)-3,5-diiodobenzamide]	accumulated in C. elegans	loss of uncoupling activity; also recorded: devoid of protonophoric activity	–	sparing	sparing	sparing	complete inhibition	–
O=C(Nc1ccc2ccccc2c1)c1cc(I)cc(I)c1O [Compound 4a, 2-Hydroxy-3,5-diiodo-N-(naphthalen-2-yl)benzamide]	accumulated in C. elegans	mitochondrial-uncoupling activity	completely abolished molting	–	–	–	–	worm concentration as share of the dose (C. elegans): less than 50%; inhibition at 1 µM (O. volvulus L3 larvae): ≤ 84%; effect on cell viability of HEK 293T/17 cells (HEK 293T/17 cells [2]): no considerable effect on cell viability
COc1c(I)cc(I)cc1C(=O)Nc1ccc2ccccc2c1 [Compound 4b, 3,5-Diiodo-2-methoxy-N-(naphthalen-2-yl)benzamide]	accumulated in C. elegans	loss of uncoupling activity; also recorded: devoid of protonophoric activity	inhibited molting	–	–	–	–	worm concentration as share of the dose (C. elegans): less than 50%; effect on O. volvulus L3 molting (O. volvulus L3 larvae; 1 μM): did not show any impact on molting
O=C(Nc1ccc2ccccc2c1)c1cc(I)cc(I)c1 [Compound 4c, 3,5-Diiodo-N-(naphthalen-2-yl)benzamide]	–	loss of uncoupling activity	–	–	–	–	–	–
O=C(Nc1ccc(-c2ccccc2)cc1)c1cc(I)cc(I)c1O [Compound 5a, N-([1,1′-Biphenyl]-4-yl)-2-hydroxy-3,5-diiodobenzamide]	accumulated in C. elegans	–	–	sparing	sparing	sparing	complete inhibition	–
O=C(Nc1ccc(-c2ccc(Cl)cc2)cc1)c1cc(I)cc(I)c1O [Compound 5c, N-(4′-Chloro-[1,1′-biphenyl]-4-yl)-2-hydroxy-3,5-diiodobenzamide]	accumulated in C. elegans	–	–	sparing	sparing	sparing	complete inhibition	–
COc1c(I)cc(I)cc1C(=O)O [Compound 6b, 3,5-Diiodo-2-methoxybenzoic Acid]	–	neither an OvCHT1 inhibitor nor a protonophore	no inhibition on molting	–	–	–	–	OvCHT1 inhibitor or not (in words) (OvCHT1): neither an OvCHT1 inhibitor nor a protonophore
